# Reference: ChEMBL document CHEMBL1781878, “Novel carbamate cholinesterase inhibitors that release biologically active amines following enzyme inhibition” (Bioorg Med Chem Lett, 2009)
# Calls of active or inactive are those of the source.
# Experiments:
# [1] = biological target: Acetylcholinesterase (Homo sapiens) (UniProt P22303)
# [2] = Toxicity in po dosed rat assessed as maximum tolerated dose at which reversible and non-life threatening cholinergic effect observed; type: organism-based; conditions: in vivo
# Summary of the method: (§1)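 Rats dosed orally and observed for cholinergic signs (salivation, lacrimation, fasciculations, diarrhea, seizures) and overt behaviour including locomotor stimulation. MTD defined as the dose giving clear, reversible, non-life-threatening cholinergic effects.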
# Rattus norvegicus [3] = experiment: Inhibition of total brain cholinesterase activity in rat at 10 mg/kg, po measured 30 to 180 mins post dose; type: functional
# Summary of the method: (§2)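 Rats received oral saline solutions at the maximum tolerated or highest tested dose; after sacrifice, brain samples processed and total ChE activity determined spectrophotometrically versus control. n = 4 animals per group, mean given.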
# Cholinesterase = Cholinesterase (Homo sapiens, UniProt P06276); experiment: Inhibition of purified human plasma BuChE preincubated for 30 mins before DTNB substrate addition by spectrophotometric assay based Ellman's method
# Sequence of Cholinesterase (P06276 whole entry): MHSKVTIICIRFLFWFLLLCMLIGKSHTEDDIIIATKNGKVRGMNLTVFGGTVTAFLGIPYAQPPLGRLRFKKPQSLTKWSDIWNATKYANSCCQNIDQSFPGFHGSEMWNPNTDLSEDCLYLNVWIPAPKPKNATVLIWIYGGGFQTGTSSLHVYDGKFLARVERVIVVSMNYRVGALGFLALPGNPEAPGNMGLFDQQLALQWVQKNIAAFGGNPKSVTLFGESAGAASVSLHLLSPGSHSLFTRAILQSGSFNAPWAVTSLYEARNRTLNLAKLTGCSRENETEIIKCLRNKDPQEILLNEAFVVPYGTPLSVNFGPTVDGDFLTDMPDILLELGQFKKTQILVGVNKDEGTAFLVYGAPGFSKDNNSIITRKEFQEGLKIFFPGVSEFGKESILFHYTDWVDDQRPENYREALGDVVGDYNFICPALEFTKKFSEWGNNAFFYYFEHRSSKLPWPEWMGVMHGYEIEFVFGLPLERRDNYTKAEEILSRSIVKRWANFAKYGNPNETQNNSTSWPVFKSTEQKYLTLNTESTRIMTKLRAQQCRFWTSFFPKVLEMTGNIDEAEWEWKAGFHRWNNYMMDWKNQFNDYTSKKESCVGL
# Summary of the method: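 Enzyme: human BuChE purified from serum. Modified Ellman assay. Inhibitor preincubated with enzyme 30 min at 25 °C in 10 mM Tris pH 8.0, then acetylthiocholine (0.3 mM) added; DTNB 0.33 mM final. At least five inhibitor levels plotted as Dixon plot; IC50 from x-intercept. Triplicates, two or three independent experiments.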
# Rattus norvegicus [4] = experiment: Inhibition of total plasma cholinesterase in rat at 10 mg/kg, po measured 60 mins post dose; type: functional; conditions: 1 h
# Summary of the method: (§3)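 Rats given oral saline solutions of compound at the maximum tolerated or highest tested dose; sacrificed 60 min post-dose, blood collected and processed, plasma ChE activity measured spectrophotometrically (Ellman-type). n = 4 rats per group; mean reported.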
# Homo sapiens = species on record: Homo sapiens; experiment: Selectivity index, ratio of IC50 for purified human […] to IC50 for human recombinant AChE
# Summary of the method: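 Modified Ellman assay on recombinant human AChE and human serum-purified BuChE. Enzyme and inhibitor were preincubated 30 min at 25 °C in 10 mM Tris pH 8.0, then ATCh (0.3 mM) was added with DTNB (0.33 mM final). A405 was read for 5 min and initial rates compared to control. IC50s come from Dixon plots (≥5 inhibitor concentrations), triplicate, 2–3 independent runs. Selectivity is the ratio of the two IC50s.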
# Rattus norvegicus [5] = experiment: Inhibition of total plasma cholinesterase in rat at 32 mg/kg, po measured 60 mins post dose; type: functional; conditions: 1 h
# Summary of the method: as §3
# Rattus norvegicus [6] = experiment: Inhibition of total brain cholinesterase activity in rat at 32 mg/kg, po measured 30 to 180 mins post dose; type: functional
# Summary of the method: as §2
# Rattus norvegicus [7] = experiment: Toxicity in rat assessed as induction of diarrhea incidence at 5 mg/kg, po; type: organism-based; parameters: dose 5 mg/kg, route oral; conditions: in vivo
# Summary of the method: as §1
# Rattus norvegicus [8] = experiment: Inhibition of total brain cholinesterase activity in rat at 5 mg/kg, po measured 30 to 180 mins post dose; type: functional
# Summary of the method: (§4)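 Oral dosing in saline to rats; animals sacrificed at 30, 60 and 180 min; plasma and brain processed and ChE activity read spectrophotometrically. Value is mean of the three time points; n = 4 rats per group.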
# Rattus norvegicus [9] = experiment: Inhibition of total plasma cholinesterase in rat at 5 mg/kg, po measured 30 to 180 mins post dose; type: functional
# Summary of the method: as §4
# Rattus norvegicus [10] = experiment: Toxicity in rat assessed as induction of seizures incidence at 5 mg/kg, po; type: organism-based; parameters: dose 5 mg/kg, route oral; conditions: in vivo
# Summary of the method: as §1
# Rattus norvegicus [11] = experiment: Toxicity in rat assessed as induction of severe fasciculation, salivation and lacrimation incidence at 5 mg/kg, po; type: organism-based; parameters: dose 5 mg/kg, route oral; conditions: in vivo
# Summary of the method: as §1
# Rattus norvegicus [12] = experiment: Inhibition of total brain cholinesterase activity in rat at >100 mg/kg, po measured 30 to 180 mins post dose; type: functional
# Summary of the method: as §2
# Rattus norvegicus [13] = experiment: Memory enhancing effect in rat Scopolamine passive avoidance model assessed as reversal of Scopolamine-induced amnesia by measuring step-through latencies at 8 mg/kg, ip compound administered 30 mins before training and Scopolamine added 40 mins before training; type: functional, organism-based; parameters: dose 8 mg/kg
# Summary of the method: (§5)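 Passive avoidance in rats: scopolamine hydrobromide 0.2 mg/kg sc 40 min before training; saline or compound ip 30 min before training. Retention test 24 h later, identical to training but without foot-shock or drug; latency to enter dark chamber recorded.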
# Rattus norvegicus [14] = experiment: Inhibition of cholinesterase activity in rat assessed as reconstituted enzyme-mediated release of amphetamine in to plasma at 64 mg/kg, po measured 1 hr post dose; type: functional
# Summary of the method: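 Rats dosed orally with test compound in saline; plasma collected 1 h post-dose and amphetamine content quantified by LC/MS/MS.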
# Rattus norvegicus [15] = experiment: Toxicity in rat assessed as locomotor stimulation at 100 mg/kg, po; type: organism-based; parameters: dose 100 mg/kg, route oral; conditions: in vivo
# Summary of the method: as §1
# Rattus norvegicus [16] = experiment: Memory enhancing effect in rat Scopolamine passive avoidance model assessed as reversal of Scopolamine-induced amnesia by measuring step-through latencies at 12 mg/kg, ip compound administered 30 mins before training and Scopolamine added 40 mins before training; type: functional, organism-based; parameters: dose 12 mg/kg
# Summary of the method: as §5
# Rattus norvegicus [17] = experiment: Inhibition of total plasma cholinesterase in rat at >100 mg/kg, po measured 60 mins post dose; type: functional
# Summary of the method: as §3
# Rattus norvegicus [18] = experiment: Inhibition of total brain cholinesterase activity in rat at >64 mg/kg, po measured 30 to 180 mins post dose; type: functional
# Summary of the method: as §2
# Rattus norvegicus [19] = experiment: Inhibition of total plasma cholinesterase in rat at >64 mg/kg, po measured 60 mins post dose; type: functional
# Summary of the method: as §3
# Sequence of Acetylcholinesterase (Homo sapiens) (P22303 whole entry): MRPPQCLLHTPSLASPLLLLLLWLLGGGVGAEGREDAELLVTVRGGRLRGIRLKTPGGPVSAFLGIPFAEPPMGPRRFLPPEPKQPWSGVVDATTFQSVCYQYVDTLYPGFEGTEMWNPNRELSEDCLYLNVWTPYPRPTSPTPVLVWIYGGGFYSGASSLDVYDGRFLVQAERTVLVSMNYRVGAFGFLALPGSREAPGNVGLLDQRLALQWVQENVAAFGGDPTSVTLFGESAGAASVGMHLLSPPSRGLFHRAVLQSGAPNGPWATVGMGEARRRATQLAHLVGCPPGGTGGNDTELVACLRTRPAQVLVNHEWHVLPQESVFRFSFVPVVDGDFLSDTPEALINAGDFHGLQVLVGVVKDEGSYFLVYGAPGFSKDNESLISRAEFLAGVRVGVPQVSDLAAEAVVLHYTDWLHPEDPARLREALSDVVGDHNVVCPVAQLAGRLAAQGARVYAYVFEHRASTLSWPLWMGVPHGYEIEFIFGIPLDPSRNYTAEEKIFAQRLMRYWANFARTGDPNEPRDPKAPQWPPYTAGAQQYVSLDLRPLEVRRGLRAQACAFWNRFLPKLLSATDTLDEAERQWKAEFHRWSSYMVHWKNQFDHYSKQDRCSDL
smiles,measurement,setting,value
C[C@H](Cc1ccccc1)N(C)C(=O)Oc1cccc([C@H](C)N(C)C)c1.Cl,T1/2,[1],> 24 h
same,MTD,[2],10 mg/kg
same,inhibition in vivo at 10 mg/kg,Rattus norvegicus [3],64%
same,IC50,Cholinesterase,24.4 µM
same,inhibition in vivo at 10 mg/kg,Rattus norvegicus [4],45%
C[C@H](Cc1ccccc1)NC(=O)Oc1cccc([C@H](C)N(C)C)c1,Ratio IC50,Homo sapiens,1
same,inhibition in vivo at 32 mg/kg,Rattus norvegicus [5],26%
same,T1/2,[1],12 h
same,inhibition in vivo at 32 mg/kg,Rattus norvegicus [6],25%
CCN(C)C(=O)Oc1cccc([C@H](C)N(C)C)c1 [RIVASTIGMINE],Activity,Rattus norvegicus [7],Toxic
same,T1/2,[1],> 24 h
same,inhibition in vivo at 5 mg/kg,Rattus norvegicus [8],56%
same,inhibition in vivo at 5 mg/kg,Rattus norvegicus [9],39%
same,Activity,Rattus norvegicus [10],Toxic
same,Activity,Rattus norvegicus [11],Toxic
C[C@@H](Cc1ccccc1)NC(=O)Oc1cccc([C@H](C)N(C)C)c1.Cl,inhibition (INH),Rattus norvegicus [12],72%
same,Ratio IC50,Homo sapiens,14
same,inhibition,Rattus norvegicus [13],Active
same,Activity,Rattus norvegicus [14],17 ng/mL
same,Activity,Rattus norvegicus [15],Non-toxic
same,T1/2,[1],1.2 h
same,inhibition,Rattus norvegicus [16],Active
same,inhibition (INH),Rattus norvegicus [17],59%
C[C@@H](c1cccc(OC(=O)N(C)[C@@H](C)Cc2ccccc2)c1)N(C)C.Cl,inhibition (INH),Rattus norvegicus [18],50%
same,T1/2,[1],> 24 h
same,inhibition (INH),Rattus norvegicus [19],50%
